We go through twelve compounds from ChEMBL document CHEMBL1641514, “Drug metabolism-based design, synthesis, and bioactivities of 1-(2,6-dimethylphenoxy)-2-(3,4-dimethoxyphenylethylamino)propane hydrochloride (DDPH) analogs as α₁-adrenoceptors antagonists” (Bioorg Med Chem, 2011).

The term pA2 denotes the negative logarithm of the molar antagonist concentration that doubles the agonist concentration needed for the same response.

The target of experiment [1] is T1, Adrenergic receptor alpha-1 (Rattus norvegicus, UniProt P15823+P23944+P43140).
T1 sequence (P15823 whole entry): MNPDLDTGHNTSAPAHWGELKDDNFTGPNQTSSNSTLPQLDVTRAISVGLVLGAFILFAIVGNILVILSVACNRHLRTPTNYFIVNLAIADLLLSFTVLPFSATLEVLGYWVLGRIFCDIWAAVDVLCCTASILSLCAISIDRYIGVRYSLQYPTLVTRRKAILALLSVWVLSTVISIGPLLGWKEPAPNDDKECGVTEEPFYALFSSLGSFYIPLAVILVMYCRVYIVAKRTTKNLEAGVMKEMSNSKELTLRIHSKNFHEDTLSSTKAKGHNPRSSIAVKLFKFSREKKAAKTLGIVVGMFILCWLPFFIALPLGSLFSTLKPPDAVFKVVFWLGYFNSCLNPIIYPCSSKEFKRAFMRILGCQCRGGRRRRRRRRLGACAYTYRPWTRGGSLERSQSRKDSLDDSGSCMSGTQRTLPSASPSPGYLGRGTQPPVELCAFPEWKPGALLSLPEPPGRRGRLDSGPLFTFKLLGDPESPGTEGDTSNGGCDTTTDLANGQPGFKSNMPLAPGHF
T1 sequence (P23944 whole entry): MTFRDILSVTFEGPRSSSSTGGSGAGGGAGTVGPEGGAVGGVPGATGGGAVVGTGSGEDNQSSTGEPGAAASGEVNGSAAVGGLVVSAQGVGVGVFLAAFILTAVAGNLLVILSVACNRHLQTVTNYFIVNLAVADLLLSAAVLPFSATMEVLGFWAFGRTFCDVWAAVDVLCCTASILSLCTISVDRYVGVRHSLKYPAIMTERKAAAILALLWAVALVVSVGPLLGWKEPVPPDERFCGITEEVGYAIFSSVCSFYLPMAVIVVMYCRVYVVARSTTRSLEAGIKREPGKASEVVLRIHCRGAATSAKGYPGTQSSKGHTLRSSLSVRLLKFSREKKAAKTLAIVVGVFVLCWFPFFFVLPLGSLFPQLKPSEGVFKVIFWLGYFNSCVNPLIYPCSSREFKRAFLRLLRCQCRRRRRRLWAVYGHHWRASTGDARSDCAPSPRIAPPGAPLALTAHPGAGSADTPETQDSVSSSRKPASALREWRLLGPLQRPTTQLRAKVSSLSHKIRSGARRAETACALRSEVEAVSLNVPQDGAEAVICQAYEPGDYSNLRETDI
T1 sequence (P43140 whole entry): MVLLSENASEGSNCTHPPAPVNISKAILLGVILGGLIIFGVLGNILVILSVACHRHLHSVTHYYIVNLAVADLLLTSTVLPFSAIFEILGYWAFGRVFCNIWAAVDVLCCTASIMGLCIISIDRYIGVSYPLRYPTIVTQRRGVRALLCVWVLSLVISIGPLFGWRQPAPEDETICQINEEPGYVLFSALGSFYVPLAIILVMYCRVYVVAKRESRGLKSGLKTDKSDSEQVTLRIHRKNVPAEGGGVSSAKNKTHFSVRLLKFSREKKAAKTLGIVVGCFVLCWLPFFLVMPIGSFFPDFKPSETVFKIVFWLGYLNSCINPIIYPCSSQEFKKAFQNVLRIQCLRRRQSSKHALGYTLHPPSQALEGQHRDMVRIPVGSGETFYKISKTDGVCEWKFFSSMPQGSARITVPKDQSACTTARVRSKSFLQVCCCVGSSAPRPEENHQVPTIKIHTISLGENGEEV
The experiment in a line: Antagonist activity at alpha1 adrenergic receptor in Sprague-Dawley rat anococcygeus smooth muscle assessed as inhibition of phenylepinephrine-induced muscle contraction treated 20 mins before phenylepinephrine challenge. Format: functional. The gist of the method:
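Male Sprague–Dawley rats (300–350 g) killed by cervical dislocation. Anococcygeus muscle mounted in a 20 mL bath of Krebs solution (pH 7.4), 37 °C, gassed with 5% CO₂/95% O₂. Resting tension 1.0 g. Equilibrated 1 h with Krebs renewal every 20 min. Cocaine, hydrocortisone and propranolol then added. pA₂ read out.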

The subject of experiment [2] is Rattus norvegicus. The experiment is described as follows: Antihypertensive activity in Sprague-Dawley rat assessed as change in heart rate at 5 mg/kg, iv.
Experiment [3] has as its system Rattus norvegicus. The experiment in a line: Antihypertensive activity in Sprague-Dawley rat assessed as change in mean arterial pressure at 5 mg/kg, iv.
Experiment [4] concerns Rattus norvegicus. The experiment is described as follows: Antihypertensive activity in Sprague-Dawley rat assessed as change in systolic arterial pressure at 5 mg/kg, iv.
Experiment [5] has as its system Rattus norvegicus. The experiment is described as follows: Antihypertensive activity in Sprague-Dawley rat assessed as change in diastolic arterial pressure at 5 mg/kg, iv.
The subject of experiment [6] is Rattus norvegicus. The experiment in a line: Antihypertensive activity in Sprague-Dawley rat assessed as time duration of hypotensive response at 5 mg/kg, iv.

In the case of `COc1ccc(CCNC(C)COc2c(C)cccc2C)cc1OC.Cl` (configuration not stated), the pA2 in experiment [1] turned out to be 8.07. Also, the Activity in experiment [2] is listed as -16.04%; in experiment [3], -30.4%; in experiment [4], -19.79%; in experiment [5], -26%. Besides, the Time in experiment [6] is listed as 120 min.
For `COc1cc(CCNC(C)COc2c(C)cc(C#N)cc2C)ccc1O.Cl` (configuration not stated), the pA2 in experiment [1] worked out at 6.65. Also, the Activity is recorded as -2.33% in experiment [2], -24.9% in experiment [3], -17.3% in experiment [4] and -29.61% in experiment [5]. Further, the Time in experiment [6] came out at 6 min.
With `COc1cc(CCNC(C)COc2c(C)ccc(C)c2C)ccc1O.Cl` (configuration not stated), the pA2 in experiment [1] was 8.02. Also, the Activity in experiment [2] is on record as -0.96%; in experiment [3], -14.6%; in experiment [4] it was -7.9%; in experiment [5] it was -20.5%. Moreover, in experiment [6], the Time was determined as 80 min.
In the case of `COc1ccc(CCNC(C)COc2c(C)cc(C)cc2C)cc1OC.Cl` (configuration not stated), the pA2 in experiment [1] is on record as 7.25. In addition, the Activity in experiment [2] is -16.3%; in experiment [3] it was -27.86%; in experiment [4], -19.03%; in experiment [5], -28.23%. In experiment [6], the Time is 33 min.
As for `COc1ccc(CCNC(C)COc2c(C)cc(Cl)cc2C)cc1OC.Cl` (configuration not stated), the pA2 in experiment [1] was 8.18. In addition, the Activity is listed as -8.78% in experiment [2], -15.9% in experiment [3], -13.3% in experiment [4] and -18.5% in experiment [5]. Moreover, the Time in experiment [6] is recorded as 34 min.
As for `COc1ccc(CCNC(C)COc2c(C)cc(Br)cc2C)cc1OC.Cl` (configuration not stated), in experiment [1], the pA2 was 6.93. In addition, the Activity in experiment [2] is listed as -8.3%; in experiment [3] it was -8.5%; in experiment [4] it was -9.2%; in experiment [5], -7.8%. Moreover, the Time in experiment [6] is reported as 12 min.
As for `COc1cc(CCNC(C)COc2c(C)cc(Cl)cc2C)ccc1O.Cl` (configuration not stated), the pA2 in experiment [1] stood at 8.6. Further, the Activity in experiment [2] is -6.6%; in experiment [3], -20.2%; in experiment [4] it was -12.1%; in experiment [5], -25.1%. For the same compound, the Time in experiment [6] is on record as 61 min.
In the case of `COc1ccc(CCNC(C)COc2c(C)cc(C#N)cc2C)cc1O.Cl` (configuration not stated), the pA2 in experiment [1] amounted to 5.61. The Activity in experiment [2] was -6.4%; in experiment [3], -11%; in experiment [4], -8.2%; in experiment [5], -14.2%. In experiment [6], the Time was 4 min.
On to `COc1ccc(CCNC(C)COc2c(C)ccc(C)c2C)cc1OC.Cl` (configuration not stated), for which the pA2 in experiment [1] came out at 7.71. Moreover, the Activity is given as -16.6% in experiment [2], -27.1% in experiment [3], -17.4% in experiment [4] and -34.2% in experiment [5]. In addition, the Time in experiment [6] came to 57 min.
For `COc1cc(CCNC(C)COc2c(C)cc(Br)cc2C)ccc1O.Cl` (configuration not stated), the pA2 in experiment [1] is 9.94. The Activity is listed as -1.7% in experiment [2], -15.5% in experiment [3], -7.6% in experiment [4] and -19.1% in experiment [5]. In addition, in experiment [6], the Time stood at 23 min.
For `COc1ccc(CCNC(C)COc2c(C)cc(Br)cc2C)cc1O.Cl` (configuration not stated), the pA2 in experiment [1] was 7.02. In addition, the Activity in experiment [2] was -2.3%; in experiment [3], -7.5%; in experiment [4], -3.5%; in experiment [5], -12.8%. Moreover, the Time in experiment [6] worked out at 4 min.
For the compound `COc1cc(CCNC(C)COc2c(C)cc(C)cc2C)ccc1O.Cl` (configuration not stated), the pA2 in experiment [1] was determined as 8.86. Further, the Activity in experiment [2] is -23.52%; in experiment [3], -45.92%; in experiment [4], -36.45%; in experiment [5] it was -48.99%. The Time in experiment [6] is 205 min.
